Experimental findings from ChEMBL document CHEMBL1133621, “Synthesis, characterization, and cytotoxicity of trifunctional dinuclear platinum complexes: comparison of effects of geometry and polyfunctionality on biological activity” (J Med Chem, 2000) are described below.

Values joined by “and” are separate entries in the source; they are usually repeats but may differ in a detail not shown here. Equal values may be shown once.

What all share (format): functional, cell-based
Assay [1] deals with 41M. Put plainly: RF(Resistant factor) is determined from the ratio of IC50 of 41M to the IC50 of CDDP cell lines.
Assay [2] relates to A2780. Put plainly: RF(Resistant factor) is determined from the ratio of IC50 of A2780 to the IC50 of CDDP cell lines.
Assay [3] concerns CH1. The experiment in a line: RF(Resistant factor) is determined from the ratio of IC50 of CH1 to the IC50 of CDDP cell lines.
The test system of assay [4] is HX62 cell line. Put plainly: Cytotoxic activity in a panel of Human ovarian tumor HX/62 cell line after 96h of drug exposure. The method, boiled down:
(§1)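 SRB growth-inhibition assay. Cells were seeded at (3-8) × 10^3 per well and left to attach overnight. Platinum agents were added after serial dilution, in quadruplicate wells, with continuous 96 h exposure. Growth in treated and control wells was quantified by staining with 0.4% SRB dissolved in 1% acetic acid.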

Assay [5] has as its system 41M. Put plainly: Cytotoxic activity in a panel of Human ovarian tumor 41M/CDDP cell line after 96h of drug exposure. In outline:
as §1

For assay [6], the system named is SK-OV-3. Put plainly: Cytotoxic activity in a panel of Human ovarian tumor SKOV-3 cell line after 96h of drug exposure. In outline: as §1
For assay [7], the system named is CH1. The experiment in a line: Cytotoxic activity in a panel of Human ovarian tumor CH1 cell line after 96h of drug exposure. The method, boiled down:
as §1

The subject of assay [8] is CH1. The experiment in a line: Cytotoxic activity in a panel of Human ovarian tumor CH1/CDDP cell line after 96h of drug exposure. In outline:
as §1

Assay [9] concerns 41M. Put plainly: Cytotoxic activity in a panel of Human ovarian tumor 41M cell line after 96h of drug exposure. In outline: as §1
Assay [10] concerns A2780. Put plainly: Cytotoxic activity in a panel of Human ovarian tumor A2780/CDDP cell line after 96h of drug exposure. In outline: as §1
The subject of assay [11] is A2780. Put plainly: Cytotoxic activity in a panel of Human ovarian tumor A2780 cell line after 96h of drug exposure. The method, boiled down:
as §1

Take “trans-[{PtCl(NH3)2}-mu-{NH2(CH2)6NH2}-trans-{PtCl(NH3)2}] [listing 1 of 2 here]”: the RF is 0.21 and 0.24 in assay [1]; 18 and 19.6 in assay [2]; 3.3 and 2 in [3].

The term IC50 denotes the concentration at which inhibition is half-maximal. With CISPLATIN [listing 1 of 2 here], the IC50 stood at 25000 nM in assay [4]; 1700 nM in assay [5]; 8000 nM in assay [6]; 180 nM in assay [7]; 1450 nM in assay [8]; 540 nM in assay [9]. This substance also returned an IC50 in assay [10] of 6200 nM.

As to “trans-[{PtCl(NH3)2}-mu-{NH2(CH2)6NH2}-cis-{PtCl2(NH3)}]Cl [listing 1 of 2 here]”, the RF in assay [1] was 0.27 and 0.53; in assay [2] it was 3.2 and 5.2; in assay [3], 3.2 and 4.4.

“trans-[{PtCl(NH3)2}-mu-{NH2(CH2)6NH2}-cis-{PtCl2(NH3)}]Cl [listing 2 of 2 here]”: the IC50 was 24000 nM and 12500 nM in assay [4]; 670 nM and 1300 nM in [5]; 31000 nM and 17700 nM in assay [6]; 280 nM and 66 nM in assay [11]; 300 nM and 220 nM in [7]; 970 nM and 980 nM in [8]. For the same substance, the IC50 in assay [9] is 2500 nM and 2400 nM; in assay [10], 890 nM and 340 nM.

Consider CISPLATIN [listing 2 of 2 here], for which the results for the RF in [1], in assay [2] and in [3] were 3.1, 11.7 and 8, respectively.

Regarding “trans-[{PtCl(NH3)2}-mu-{NH2(CH2)6NH2}-trans-{PtCl(NH3)2}] [listing 2 of 2 here]”, the IC50 in [4] is 11000 nM and 14000 nM; in assay [5] it was 410 nM and 1800 nM; in assay [6], 15300 nM and 87000 nM; in [11], 66 nM and 250 nM; in [9], 1900 nM and 7400 nM; in assay [10], 1200 nM and 4900 nM.
